Measurements reported in PMC6128401 (Molecular pharmaceutics, 2017).

What was measured:
[1] = target: T1, A431-CCK2R cell line expressing the human CCK2R (Homo sapiens, UniProt P32239); test: Cell uptake; assay type: cell-based; details: A431-CCK2R cells, 2 h incubation, 0.4 nM
T1 sequence (P32239 1-447): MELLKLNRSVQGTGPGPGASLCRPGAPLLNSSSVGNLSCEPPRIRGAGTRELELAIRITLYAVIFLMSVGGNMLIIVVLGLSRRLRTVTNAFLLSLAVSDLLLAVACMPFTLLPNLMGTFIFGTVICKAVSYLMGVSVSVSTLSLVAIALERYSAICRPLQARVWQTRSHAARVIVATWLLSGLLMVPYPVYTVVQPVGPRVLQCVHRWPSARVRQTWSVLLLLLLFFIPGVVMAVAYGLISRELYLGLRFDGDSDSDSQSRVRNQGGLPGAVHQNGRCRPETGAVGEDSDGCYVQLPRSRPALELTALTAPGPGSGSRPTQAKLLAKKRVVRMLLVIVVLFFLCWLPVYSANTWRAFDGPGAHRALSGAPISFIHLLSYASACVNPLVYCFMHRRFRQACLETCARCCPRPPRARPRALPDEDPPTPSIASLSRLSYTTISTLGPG
In short: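 A431-CCK2R and A431-mock cells were cultured in DMEM with 10% FBS, penicillin/streptomycin/L-glutamine at 37°C, 5% CO₂. They were seeded at 1.0×10⁶ cells/well and grown 48 h to confluency. Peptides were labelled with ¹⁷⁷LuCl₃ (~50 GBq/µmol) in ascorbate buffer pH 5 with gentisic acid and L-Met, 80°C. Triplicate wells received ~100,000 cpm (0.4 nM) for 2 h. The internalized fraction was gamma-counted as % of total added.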

[2] = Chemical stability in phosphate buffered saline; assay type: physicochemical; details: PBS at RT, up to/after 4 h incubation
In short: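 ¹⁷⁷Lu-labelled peptide (120 pmol/mL) was kept in phosphate buffered saline at room temperature. Aliquots were taken at intervals up to […] and analysed by HPLC for percentage intact radiopeptide relative to post-labelling radiochemical purity.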

[3] = Stability against enzymatic degradation in human serum; assay type: in vitro ADME
In short: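 The ¹⁷⁷Lu-labelled peptide was incubated in human serum at 37°C and sampled at time points up to 24 h. Proteins were precipitated with acetonitrile (1:1.5) and centrifuged; supernatant was diluted 1:1 with water before HPLC for intact radiopeptide. Half-life came from first-order exponential decay fitting.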

[4] = assay type: physicochemical
In short: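 Labelling used ~2 GBq ¹⁷⁷LuCl₃ in 1 mL dilute HCl, heated at 80°C for 15-25 min. Kits were stored up to 6 months; labelled product was held up to 48 h at room temperature or −20°C. Radiochemical purity was measured by RP-HPLC.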

[5] = test system: A431-CCK2R xenografts; test: Biodistribution: uptake in receptor-positive tumour xenograft; assay type: in vivo, BALB/c nude mice; details: 30 min p.i.
In short: (§1)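 Female and male BALB/c nude mice, 5-6 weeks old, carried A431-CCK2R and A431-mock xenografts in opposite flanks (2×10⁶ cells each). Tumours grew for ~14 days to ~0.2 g. Kit-prepared ¹⁷⁷Lu-peptide, 1 MBq (20 pmol; 50 GBq/µmol), was injected into the tail vein. Groups of five were killed at 30 min, 4 h, 1 d, 2 d, 3 d and 7 d; dissected tissues were gamma-counted and expressed as % IA/g.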

[6] = Biodistribution: uptake in normal organs and tissues; assay type: in vivo, BALB/c nude mice; details: 30 min p.i.
In short: as §1

[7] = test system: A431-CCK2R xenografts; test: Experimental radionuclide therapy, receptor-positive tumour growth; assay type: in vivo, BALB/c nude mice; details: for mean SGR A431-CCK2R: single i.v. treatment; for TVDT increase by a factor in comparison to the control group: A431-CCK2R tumours
[8] = test system: A431-mock xenografts; test: Experimental radionuclide therapy, receptor-negative tumour growth; assay type: in vivo, BALB/c nude mice; details: for mean SGR A431-mock: single i.v. treatment
[9] = Medullary toxicity: white blood cell and platelet counts; assay type: in vivo, BALB/c nude mice
In short: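 Double-xenografted nude mice were dosed as in the therapy study (saline, 15 or 30 MBq i.v.), n=5. Weekly, 0.1 mL venous blood was drawn from the superficial temporal vein by lancet, up to eight samples per animal. White blood cells and platelets were counted on an automatic haematology analyser. Counts were expressed relative to basal values (week −2 = inoculation; week 0 = treatment).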

[10] = Renal toxicity: creatinine and urea in serum; assay type: in vivo, BALB/c nude mice
In short: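 The same treated double-xenografted nude mice (saline, 15 or 30 MBq i.v.; n=5) gave weekly venous blood samples. Serum creatinine and urea were measured with specific kits on a semiautomatic biochemical analyser. Values were compared between treated and control groups over weeks from cell inoculation (week −2) onward.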

[11] = 15 MBq, one week after treatment
[12] = 15 MBq group, week 0 (week of treatment)
[13] = 15 MBq group, week -2 (cell inoculation)
[14] = 30 MBq group, week 0 (week of treatment)
[15] = 30 MBq group, week -2 (cell inoculation)

In the case of CCCC[C@H](NC(=O)[C@H](Cc1c[nH]c2ccccc12)NC(=O)[C@H]1CCCCNC(=O)[C@H](NC(=O)CN2CCN(CC(=O)O)CCN(CC(=O)O)CCN(CC(=O)O)CC2)CCC(=O)N[C@@H](C)C(=O)N[C@@H](Cc2ccc(O)cc2)C(=O)N1)C(=O)N[C@@H](CC(=O)O)C(=O)N[C@@H](Cc1ccccc1)C(N)=O [^177Lu-DOTA-cyclo-MG2, metal not drawn], the “internalized radioligand fraction (% of total)” value [1] is reported as 16.1±1.9%, the “RCP during incubation in PBS” value [2] is reported as “above 98%” and the half-life [3] is reported as 17.8 h. For the same compound, the “mean RCP for the different time points after storage of the kits” value ([4]; kit storage up to 6 months, n=4) was 97.8±1.3%, the RCP after preparation ([4]; kit-prepared, directly after preparation) was 97.8±1.3% and the “RCP at 24 h after preparation” value ([4]; stored at RT) was 96.3±1.4%. For the same compound, the maximal tumour uptake [5] was 5.99 % IA/g, the “kidney uptake, maximal value” [6] was 2.64 % IA/g and the “mean SGR A431-CCK2R” value ([7]; 15 MBq group (0.6 nmol)) was 0.048±0.011. The “mean SGR A431-CCK2R” value ([7]; 30 MBq group (1.2 nmol)) was 0.033±0.002, the “TVDT increase by a factor in comparison to the control group” value (shortened to “TVDT increase by a factor in comparison”) ([7]; high activity group (30 MBq)) was 2.5 and the “TVDT increase by a factor in comparison” value ([7]; low activity group (15 MBq)) was 1.7. For the same compound, the “mean SGR A431-mock” value ([8]; 15 MBq group (0.6 nmol)) was 0.068±0.005, the “mean SGR A431-mock” value ([8]; 30 MBq group (1.2 nmol)) was 0.042±0.004 and the “TVDT increase by a factor in comparison” value ([8]; A431-mock tumours, high activity group (30 MBq)) was 1.8. For the same compound, the “reduction in PLT counts compared to the basal value” [9, 11] was 51.2-52.8%, the “reduction in WBC counts compared to the basal value” [9, 11] was 37.8-40.8% and the PLT value ([9]; 15 MBq, week 1 after treatment, reference 558-1,454) was 531±45 ×10^9/L. The “decline of PLT value compared to the basal value” ([9]; 30 MBq, after treatment) was 44.8-58.0%, the “reduction of WBC value compared to the basal value” ([9]; 30 MBq, week 1 after treatment) was 67.2-70.9% and the “WBC value below the lower reference limit” value ([9]; 30 MBq, week 1 and 2 after treatment, reference 3.11-13.04) was 2.17-2.94 ×10^9/L. For the same compound, the “PLT value below the reference values” ([9]; 30 MBq, week 2 and 3 after treatment) was 524-549 ×10^9/L, the “Creatinine (reference value 0.1-0.5)” value [10, 12] was 0.3 ± 0.1 mg/dL and the “Urea (reference value 17-38)” value [10, 12] was 25 ± 7 mmol/L. For the same compound, the “Creatinine (reference value 0.1-0.5)” value ([10]; 15 MBq group, week 1) was 0.2 ± 0.1 mg/dL, the “Urea (reference value 17-38)” value ([10]; 15 MBq group, week 1) was 27 ± 6 mmol/L and the “Creatinine (reference value 0.1-0.5)” value ([10]; 15 MBq group, week 2) was 0.3 ± 0.2 mg/dL. For the same compound, the “Urea (reference value 17-38)” value ([10]; 15 MBq group, week 2) was 34 ± 3 mmol/L, the “Creatinine (reference value 0.1-0.5)” value ([10]; 15 MBq group, week 3) was 0.2 ± 0.1 mg/dL and the “Urea (reference value 17-38)” value ([10]; 15 MBq group, week 3) was 34 ± 5 mmol/L. For the same compound, the “Creatinine (reference value 0.1-0.5)” value ([10]; 15 MBq group, week 4) was 0.5 ± 0.2 mg/dL, the “Creatinine (reference value 0.1-0.5)” value ([10]; 15 MBq group, week 5) was 0.7 mg/dL and the “Creatinine (reference value 0.1-0.5)” value ([10]; 15 MBq group, week -1) was 0.2 ± 0.1 mg/dL. For the same compound, the “Urea (reference value 17-38)” value ([10]; 15 MBq group, week -1) was 32 ± 2 mmol/L, the “Creatinine (reference value 0.1-0.5)” value [10, 13] was 0.1 ± 0.02 mg/dL and the “Urea (reference value 17-38)” value [10, 13] was 30 ± 4 mmol/L. The “urea above the upper limit of the reference value” ([10]; 15 MBq, beginning from week 4 after treatment) was 40 to 44 mmol/L, the “Creatinine (reference value 0.1-0.5)” value [10, 14] was 0.2 ± 0.1 mg/dL and the “Urea (reference value 17-38)” value [10, 14] was 27 ± 2 mmol/L. The “Creatinine (reference value 0.1-0.5)” value ([10]; 30 MBq group, week 1) was 0.2 ± 0.1 mg/dL, the “Urea (reference value 17-38)” value ([10]; 30 MBq group, week 1) was 37 ± 3 mmol/L and the “Creatinine (reference value 0.1-0.5)” value ([10]; 30 MBq group, week 2) was 0.3 ± 0.2 mg/dL. For the same compound, the “Creatinine (reference value 0.1-0.5)” value ([10]; 30 MBq group, week -1) was 0.3 ± 0.2 mg/dL, the “Urea (reference value 17-38)” value ([10]; 30 MBq group, week -1) was 29 ± 4 mmol/L and the “Creatinine (reference value 0.1-0.5)” value [10, 15] was 0.2 ± 0.1 mg/dL. The “Urea (reference value 17-38)” value [10, 15] was 26 ± 3 mmol/L, the “urea levels above the reference limit” value ([10]; 30 MBq, beginning from week 2 after treatment) was 39 to 63 mmol/L and the “creatinine levels above the reference limit” value ([10]; 30 MBq, beginning from week 3 after treatment) was 0.6 to 0.8 mg/dL.
